Screens: PubChem BioAssay, The Scripps Research Institute Molecular Screening Center
M4 PAM = positive allosteric modulators of human muscarinic M4 receptor | P08173 | CHO-K1 hM4/Gqi5, Fluo-8 calcium fluorescence, ACh EC20; 0% = ACh EC20, 100% = maximal ACh | activation, % at 3 µM | 360,000 compounds, 0.4% hits | AID 624126;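 active means activation above its plate's cutoff, the mean activation of sample wells plus 3 SD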
CHRM4 antagonist = antagonists of human muscarinic M4 receptor (CHRM4); P08173; CHO-hM4 cells, ACh EC80, Fluo-8 calcium fluorescence; inhibition, % at 3 µM; 360,000 compounds, 0.73% hits; AID 624125;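 active means inhibition above its plate's cutoff, the mean inhibition of sample wells plus 3 SD, cut at about 27% in these data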;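 further: 0% = acetylcholine EC80 with DMSO and 100% = DMSO without agonist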
CHRM5 antagonist = CHRM5 antagonism in calcium assay. CHO-hM5 cells, Fluo-8 calcium fluorescence, ACh EC80. inhibition, % at 3 µM. 360,000 compounds, 0.59% hits;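 active means inhibition above a per-plate cutoff, the mean of that plate's test compounds plus 3 SD, cut at about 27% in these data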;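 further: 0% = acetylcholine EC80 with DMSO and 100% = DMSO without agonist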
Target sequence (P08912 whole entry, looked up): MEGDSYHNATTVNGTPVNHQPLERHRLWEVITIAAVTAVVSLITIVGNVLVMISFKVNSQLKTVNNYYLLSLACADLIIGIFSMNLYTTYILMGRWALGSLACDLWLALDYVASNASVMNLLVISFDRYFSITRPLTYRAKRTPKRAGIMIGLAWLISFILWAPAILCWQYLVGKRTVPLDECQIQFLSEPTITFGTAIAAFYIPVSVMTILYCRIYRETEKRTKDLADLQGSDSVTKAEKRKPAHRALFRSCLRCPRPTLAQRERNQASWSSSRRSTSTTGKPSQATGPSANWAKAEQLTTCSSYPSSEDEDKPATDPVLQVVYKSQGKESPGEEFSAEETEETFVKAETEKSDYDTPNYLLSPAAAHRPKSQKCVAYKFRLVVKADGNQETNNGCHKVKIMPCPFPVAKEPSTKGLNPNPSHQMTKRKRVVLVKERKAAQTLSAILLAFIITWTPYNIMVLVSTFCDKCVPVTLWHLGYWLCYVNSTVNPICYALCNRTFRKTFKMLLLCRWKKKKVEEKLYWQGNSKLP
M5 PAM = potentiates acetylcholine response at human M5 receptor; P08912; CHO-K1 hM5, Fluo-8 calcium, ACh EC20 PAM; 0% = ACh EC20, 100% = ACh EC100; activation, % at 3 µM; 360,000 compounds, 0.3% hits;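 active means activation above the run cutoff, the mean activation of all test compounds plus 3 SD, cut at about 18% in these data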
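System – CHO-K1 hM5 cells · Compound – 3 µM, single dose · Incubation – compound preincubation 140 s before EC20 acetylcholine addition · Technique – Fluo-8 calcium fluorescence · Measure – Max/basal fluorescence ratio as % of EC20–EC100 ACh window · Benchmarks – low control EC20 acetylcholine (0%), high control EC100 acetylcholine (100%) · Replication – singlicate, one well per test compound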
M4 ag = CHRM4 agonism in calcium assay | activation, % at 3 µM | P08173 | 360,000 compounds, 0.14% hits | CHO-K1 hM4/Gqi5, Fluo-8 calcium fluorescence; vehicle 0%, full acetylcholine response 100% | AID 624127;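 active means activation above the run mean over all test wells plus 3 SD, cut at about 32% in these data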;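 further: peak over basal fluorescence ratio per well then scaled between controls; 0% = DMSO wells and 100% = acetylcholine at EC100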
M5 ag = agonists of human muscarinic M5 receptor (CHRM5); CHO-K1 hM5 cells, Fluo-8 calcium fluorescence; 0% DMSO wells, 100% maximal acetylcholine response; 360,000 compounds, 0.19% hits; P08912; activation, % at 3 µM;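 active means activation above the run's mean over test compounds plus 3 SD, cut at about 23% in these data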;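 further: signal is peak over basal fluorescence ratio across the kinetic read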
* marks the source's active call; other numbers are inactive results. Sampled rows, rich in hits. Any-hit rate of the full collection: about 1.8%.

SMILES | M4 PAM | CHRM4 antagonist | CHRM5 antagonist | M5 PAM | M4 ag | M5 ag
CC1(C)C[C@H]2C3=CCC4[C@@]5(C)CC[C@H](O[C@@H]6O[C@H](C(=O)O)[C@@H](O)[C@H](O)[C@H]6O)[C@@](C)(CO)C5CC[C@@]4(C)[C@]3(C)C[C@H](O)[C@@]2(CO)[C@@H](O)[C@@H]1O (some centres not stated) | 12 | -1 | 15 | -1 | 1 | 0
COc1ccc(S(=O)(=O)N(CC(=O)O)c2ccccc2)cc1 | 22* | -12 | -1 | 4 | 2 | 2
Cn1c(=O)c2c(nc(N3CCCCC3)n2CCSc2nc3ccccc3s2)n(C)c1=O | 38* | 6 | -5 | 0 | 1 | 0
CCOC(=O)[C@H]1[C@H]2COc3ccc(OC)cc3[C@@H]2N2C(=O)CN(Cc3ccc(F)cc3)C(=O)[C@@]12C | -16 | 42* | 10 | -11 | 6 | -11
O=C1CCCC(O)=C1N=Nc1cccc(C(=O)O)c1 | 20* | -2 | -9 | -7 | 3 | -6
CCCS(=O)(=O)NC(=O)C1(C)CCN(C(=O)Cc2cccc3ccccc23)C1 (configuration not stated) | 0 | -1 | 4 | 2 | 0 | 1
COc1cc2c(c(OC)c1OC)-c1ccc(NCc3ccccc3)c(=O)cc1C(NC(C)=O)CC2 (configuration not stated) | -1 | 3 | 0 | -1 | 0 | 0
c1ccc(Nc2nc(N3CCOCC3)nc(N3CCOCC3)n2)cc1 | 31* | 3 | 17 | 5 | 1 | -3
CCCCOC(=O)/C(=C\c1ccc([N+](=O)[O-])o1)NC(=O)c1ccccc1 | -7 | 29* | 4 | -1 | 2 | -6
Cc1cc(F)ccc1-c1cc(C(=O)NCc2ccc(C(F)(F)F)cc2)[nH]n1 | -4 | -7 | 5 | 1 | 20 | 33*
COc1ccc(/C=N/NC(=O)c2cccc([N+](=O)[O-])c2)cc1OC(=O)c1ccc(C)cc1 | 3 | -4 | -1 | 57* | -1 | 0
CC(=O)OCC(C)n1[nH]c2ccccc2c1=O (configuration not stated) | 6 | -10 | -3 | 6 | -1 | 3
CCOc1ccc(CNc2nc3ccccc3n2C)cc1 | 1 | -14 | -12 | 21* | 2 | -2
C#CCN1CCc2onc(-c3ccc(Br)cc3)c2C1=O | 5 | -9 | -5 | 0 | 9 | 2
CCN(CC)CCNC(=O)c1ccc(NC(=O)c2ccc(Cl)c(S(=O)(=O)N3CCCCCC3)c2)cc1 | -46 | 70* | 79* | -33 | 1 | -19
CCN(CCO)C(=O)C(c1ccccc1)c1ccccc1 | 11 | 4 | -6 | 5 | 0 | -3
c1ccc(COc2cccc(-c3cc4nc(NCCc5ccncc5)ccn4n3)c2)cc1 | -10 | -5 | 5 | -6 | 13 | 1
Cc1ccc2nc(-c3ccco3)c(CC(C)(C)C)n2c1 | 8 | -9 | 2 | 7 | 0 | 2
CNCCCC1Sc2ccccc2Oc2ccccc21 (configuration not stated) | -11 | 8 | 13 | -36 | 4 | -14
COc1ccc(OC)c(-c2csc(NC(=O)Cc3ccccc3F)n2)c1 | -20 | 54* | 8 | -2 | 0 | -3
CCCCNc1c(-c2ccc(SC(C)CC)c(OC)c2)nc2ccc(C)cn12 (configuration not stated) | -12 | 55* | 37* | -36 | 16 | -5
O=C(CCCn1ncn2c(cc3occc32)c1=O)NCc1cccc(Cl)c1 | 20* | -13 | 3 | 2 | 3 | -3
CCN(CC)c1ccc(/C=C2\C(=O)c3ccc(C(=O)O)cc3C2=O)cc1 | -11 | 32* | 25 | -21 | 20 | 32*
Cc1ccc(F)c(S(=O)(=O)NC(=O)C2(C)CCN2C(=O)CCc2ccccc2)c1 (configuration not stated) | 1 | 1 | 14 | -1 | 1 | 3
CCN(C(=O)CSc1nnnn1C)c1c(N)n(Cc2ccccc2)c(=O)[nH]c1=O | 1 | 2 | -4 | -1 | 2 | 2
SMILES | M4 PAM | CHRM4 antagonist | CHRM5 antagonist | M5 PAM | M4 ag | M5 ag
COC(=O)NNS(=O)(=O)c1ccc(C)cc1 | -2 | -7 | -3 | 0 | 0 | 2
CCCS(=O)(=O)NC(=O)C1(C)CCCN(C(=O)c2ccc(F)cc2Cl)C1 (configuration not stated) | 6 | -4 | -1 | 2 | 0 | 0
CCN(CC)S(=O)(=O)c1ccc(Cl)c(C(=O)NCc2ccco2)c1 | 10 | 4 | -2 | 11 | 3 | -4
Cc1cccc(NC(=S)NC2CCN(Cc3ccccc3)CC2)c1C | 24* | 5 | -7 | 9 | 5 | 0
COc1cccc2c1C(=O)c1c(O)c3c(c(O)c1C2=O)CC(O)(C(=O)CO)CC3OC1CC(N(C)C)C(O)C(C)O1 (configuration not stated) | -3 | 7 | 35* | -32 | 13 | 55*
Cc1c(C(=O)NCc2ccc3c(c2)OCO3)oc2ccc(Br)cc12 | 3 | 2 | 12 | -6 | -1 | -3
CCCNC(=O)C1(C)CCCN(Cc2ccc(-c3ccccc3)cc2)C1 (configuration not stated) | -1 | -18 | -5 | -2 | 1 | -1
COC(=O)C1=C(C)OC(N)=C(C#N)C1c1cc2cc(C)ccc2nc1Cl (configuration not stated) | -9 | 8 | 23 | -19 | 22 | 26*
COc1ccc(C(=O)N2CCC2(C)C(=O)NC(C)C)c(OC)c1 (configuration not stated) | 9 | -13 | -8 | 0 | 2 | -1
CCCCN1C(=O)C(CC(=O)NCCCN(C)C)CC(C(=O)N(C)C)=C1C (configuration not stated) | 1 | -5 | -5 | 0 | 0 | 2
COCc1c(C(=O)OCC(=O)N2c3ccccc3NC(=O)C2(C)C)oc2ccccc12 | -10 | 27* | 13 | -12 | 15 | 4
CN(C(=O)COC(=O)CNC(=O)c1ccccc1F)C1CCCCC1 | 23* | -6 | 11 | -6 | 0 | -1
CC1=C(C(=O)Nc2ccccc2C(=O)N2CCN(c3ccccc3)CC2)SCCO1 | -4 | -6 | 1 | -2 | 1 | 1
CC1=C(C(=O)N2CCCCCC2)CC(CC(=O)NC(c2ccccc2)c2ccccc2)C(=O)N1Cc1ccccc1 (configuration not stated) | 6 | -2 | 5 | -2 | 1 | 2
COc1cc(C(=O)NCc2ccccc2)ccc1OC(F)F | 3 | -1 | 10 | -6 | 0 | -2
